For one experiment, the system named is human PMNs. The settings on record: Plg 1 μM, 16 h, 37 °C; media alone 90 ± 21; mean ± SEM, n = 6.
For experiment [1], the target named is recombinant purified integrin αMβ2 (Homo sapiens, UniProt P05107+P11215). As to the kind of experiment: Solid-phase binding to purified αMβ2. The settings on record: higher for Plg than for Ang(1–4). The essentials: (§1)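 Purified recombinant αMβ2, αM or β2 (from HEK293 lines) was coated overnight at 4°C in TBS with 10 mM n-octyl-β-D-glucopyranoside and postcoated with 0.5% PVP for 1 h at 37°C. Biotinylated Plg or Ang(1–4) (0–10 μM) was bound for 2 h at 37°C in the same buffer plus 1 mM CaCl₂/MgCl₂. Binding was detected with alkaline phosphatase–avidin and pNPP at A405. Kd came from a one-site binding fit.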
Chain of recombinant purified integrin αMβ2 (P05107 23-769, other chains not shown): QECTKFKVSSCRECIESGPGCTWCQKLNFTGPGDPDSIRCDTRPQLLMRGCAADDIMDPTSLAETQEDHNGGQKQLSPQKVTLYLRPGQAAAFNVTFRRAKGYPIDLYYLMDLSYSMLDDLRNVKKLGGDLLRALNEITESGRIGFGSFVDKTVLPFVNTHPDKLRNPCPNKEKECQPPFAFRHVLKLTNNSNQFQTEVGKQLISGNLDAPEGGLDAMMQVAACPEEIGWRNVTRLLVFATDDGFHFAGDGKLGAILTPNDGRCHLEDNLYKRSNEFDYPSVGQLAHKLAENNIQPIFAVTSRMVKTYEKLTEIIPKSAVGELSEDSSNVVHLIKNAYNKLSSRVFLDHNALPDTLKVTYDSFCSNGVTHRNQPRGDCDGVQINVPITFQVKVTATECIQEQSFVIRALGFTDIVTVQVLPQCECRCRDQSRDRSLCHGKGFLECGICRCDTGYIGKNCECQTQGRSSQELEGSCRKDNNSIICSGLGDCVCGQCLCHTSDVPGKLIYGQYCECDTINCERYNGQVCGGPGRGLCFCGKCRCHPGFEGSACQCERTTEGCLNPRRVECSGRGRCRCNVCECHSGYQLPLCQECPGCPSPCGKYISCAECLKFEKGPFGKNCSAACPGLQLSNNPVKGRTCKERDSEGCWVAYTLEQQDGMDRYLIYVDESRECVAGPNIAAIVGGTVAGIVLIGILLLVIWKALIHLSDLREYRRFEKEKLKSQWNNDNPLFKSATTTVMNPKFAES

The test system of experiment [2] is caspase-3. As to the kind of experiment: Caspase-3 cleavage in PMN lysates, Western blot. The format is cell-based, human. Conditions: PMN lysate, 16 h; proteins 1 μM, peptides 100 μM; six donors. For orientation: Immunoblotting shows a protein as a band on a membrane.
The test system of experiment [3] is Bax. As to the kind of experiment: Bax cleavage in PMN lysates, Western blot. The format is cell-based, human. Conditions: PMN lysate, 16 h; proteins 1 μM, peptides 100 μM; six donors.
The test system of experiment [4] is αM^(Ile316→Gly)β2 on K562 cells. In words: Adhesion of K562 cells expressing αM^. The format is cell-based, human. Conditions: K562 αM^(Ile316→Gly)β2, data not shown.
Experiment [5] relates to ERK1/2. In words: ERK1/2 phosphorylation in PMNs, Western blot. The format is cell-based, human. Conditions: PMN stimulated with 1 nM PMA, 30 min, 37 °C; proteins 1 μM, peptides 100 μM. The gist of the method: (§2)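 Human PMNs stimulated with 1 nM PMA were incubated with ligands for 30 min at 37°C in HBSS with 1 mM CaCl₂, 1 mM MgCl₂, 0.1% BSA, pH 7.4. Cells were lysed in ice-cold Tris/EDTA/detergent buffer with phosphatase and protease inhibitors. Equal protein was immunoblotted for phospho- and total Akt or ERK1/2, with actin. Inhibition arm: 20 min pretreatment at 37°C with 10 μM Akt inhibitor, 50 μM PD98059, 50 nM NIF, or F(ab′)₂ anti-αM or anti-MHC-1 (20 μg/ml), then 1 μM Plg.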

Experiment [6] deals with caspase-8. In words: Caspase-8 cleavage in PMN lysates, Western blot. The format is cell-based, human. The settings on record: PMN lysate, 16 h; proteins 1 μM, peptides 100 μM; six donors.
The test system of a further experiment is apoptotic PMNs. As to the kind of experiment: Competition with annexin V-FITC binding to apoptotic PMNs. The format is cell-based, human. The settings on record: 0–10 μM, data not shown.
Experiment [7] deals with Akt. In words: Akt phosphorylation in transfected K562 cells, Western blot. The settings on record: 37 °C. The format is cell-based, human. The gist of the method:
(§3)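 Transiently transfected K562 cells (αM, β2, αMβ2 or mock) were exposed to ligands for 30 min at 37°C and lysed in ice-cold buffer. Equal protein was run on SDS-PAGE and blotted with the PathScan Multiplex Western Cocktail I, then reprobed for total ERK1/2; blots shown are representative of three experiments.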

Experiment [8] deals with caspase-8. As to the kind of experiment: Caspase-8 cleavage in K562 cell lysates, Western blot. The format is cell-based, human. Conditions: K562 αMβ2 transfectants, 24 h, 37 °C; proteins 1 μM, peptides 100 μM.
In experiment [9] the test system is Bax. As to the kind of experiment: Bax cleavage in K562 cell lysates, Western blot. The format is cell-based, human. The settings on record: K562 αMβ2 transfectants, 24 h, 37 °C; proteins 1 μM, peptides 100 μM.
A further experiment concerns β2 subunit on K562 cells. In words: Soluble ligand binding to K562 cells expressing β2, FACS. Further details: species or system human. The settings on record: 40 min, 37 °C. The essentials:
(§4)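 Transiently transfected K562 cells were incubated with soluble Alexa 488-labelled Plg or Ang(1–4) for 40 min at 37°C in HBSS containing 1 mM CaCl₂ and 1 mM MgCl₂. Cells were washed twice and bound ligand was quantified by FACS; three independent experiments. For inhibition, cells were pretreated for 20 min at 37°C with function-blocking anti-αM or anti-β2 mAbs (20 μg/ml) or NIF (20 nM).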

A further experiment relates to αMβ2. In words: αMβ2 clustering on PMNs, fluorescence microscopy. The format is cell-based, human. The settings on record: 4 h, 37 °C; proteins 1 μM, peptides 100 μM; anti-αM OKMI staining; four donors. The essentials:
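Human PMNs were exposed to ligands (proteins 1 μM, peptides 100 μM) for 4 h at 37°C, or to 1 μM Plg together with clustering inhibitors at the final concentrations used in apoptosis assays. Cells were fixed in 4% paraformaldehyde and stained with anti-αM mAb OKMI plus Alexa 488 goat anti-mouse IgG. They were cytospun, mounted and imaged by fluorescence microscopy (×40/0.7 NA); PMNs came from four donors.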

The test system of experiment [10] is caspase-3. As to the kind of experiment: Caspase-3 cleavage in K562 cell lysates, Western blot. The format is cell-based, human. Conditions: K562 αMβ2 transfectants, 24 h, 37 °C; proteins 1 μM, peptides 100 μM.
Experiment [11] concerns Akt. As to the kind of experiment: Akt phosphorylation in PMNs, Western blot. The settings on record: PMN stimulated with 1 nM PMA, 30 min, 37 °C; proteins 1 μM, peptides 100 μM. The format is cell-based, human. The essentials:
as §2

Experiment [12] deals with ERK1/2. As to the kind of experiment: ERK1/2 phosphorylation in transfected K562 cells, Western blot. The settings on record: 37 °C. The format is cell-based, human. The gist of the method: as §3
For another experiment, the system named is αM subunit on K562 cells. In words: Soluble ligand binding to K562 cells expressing αM, FACS. More on the design: species or system human. The settings on record: 40 min, 37 °C. The essentials: as §4
In experiment [13] the target is recombinant purified β2 subunit (Homo sapiens, UniProt P05107). In words: Solid-phase binding to purified β2 subunit. Conditions: solid-phase binding, αM versus β2. The essentials:
as §1

Experiment [14] has as its system mock-transfected K562 cells. In words: Apoptosis of mock-transfected K562 cells, annexin V, FACS. The settings on record: 16 h, 37 °C; proteins 1 μM, peptides 100 μM; no ligand 81 ± 8; mean ± SEM, n = 5. The format is cell-based, human.
For the next experiment, the system named is αMβ2 on K562 cells. As to the kind of experiment: Soluble ligand binding to K562 cells expressing αMβ2, FACS. Further details: species or system human. Conditions: 40 min, 37 °C. The gist of the method:
as §4

Several values for one entry are separate records, joined by “and”; a condition that tells them apart may be missing. Equal values may be shown once.

Chain of recombinant purified β2 subunit (P05107 23-769): as the sequence (P05107 23-769, other chains not shown) above

As for plasminogen [Plg], the “PMN early/late apoptosis (% annexin V+ cells), Plg alone” value with human PMNs is 32 ± 10% and 32 ± 105%. Besides, the “affinity of αMβ2 for Plg relative to Ang(1–4)” value in experiment [1] was ~ 10 fold. The “18-kDa caspase-3 fragment” value in the experiment with caspase-3 [2] was “absent”. For the same substance, in the experiment on Bax [3], the “22-kDa Bax fragment” value is reported as “absent”. In addition, the “adhesion to Plg versus wild type” value in [4] is given as “enhanced adhesion to Plg”. In addition, the ERK1/2 activation result with ERK1/2 [5] was “induced ERK1/2 activation”. For the same substance, the caspase-8 fragment result with caspase-8 [6] was “absent”. Also, the “competition with annexin V-FITC binding” value in the experiment with apoptotic PMNs is “did not compete with annexin V-FITC binding at any concentration tested”. Also, the “Akt phosphorylation, αM, β2 and mock cells” value with Akt [7] (K562 expressing αM or β2, or mock-transfected, 30 min) is given as “not in K562 cells expressing the individual αM or β2 subunits (Fig. 6A) or mock-transfected cells”. The “Akt activation, tailless and chimeric αMβ2” value with Akt [7] (K562 expressing αM(1119Δ)β2, αMβ2(728Δ) or αM/αLβ2, Plg, 30 min) is “no Akt activation could be detected”. Also, the “Akt phosphorylation, αMβ2 cells” value with Akt [7] (K562 expressing αMβ2, 30 min) was “robust Akt phosphorylation”. Also, the “caspase-8 cleavage product, αMβ2 cells” value with caspase-8 [8] is “not detected”. For the same substance, the “Bax cleavage product, αMβ2 cells” value in the experiment on Bax [9] is “not detected”. Also, in the experiment on β2 subunit on K562 cells, the “soluble ligand binding, β2 cells (in words)” value is “bound soluble Plg”. Also, in the experiment with αMβ2, the “αMβ2 macroclusters on PMN surface” value was “detected”. The “caspase-3 cleavage product, αMβ2 cells” value with caspase-3 [10] is recorded as “not detected”. In addition, in the experiment with Akt [11], the Akt phosphorylation entry is “robust Akt phosphorylation”. Further, in the experiment with ERK1/2 [12] (K562 expressing αM, 30 min), the “ERK1/2 activation, αM cells” value was “strongly induced”. Moreover, the “ERK1/2 activation, αMβ2 cells” value in the experiment on ERK1/2 [12] (K562 expressing αMβ2, 30 min) was “strongly induced”. Moreover, the “ERK1/2 phosphorylation, mock and β2 cells” value in the experiment on ERK1/2 [12] (K562 mock or expressing β2, 30 min) is reported as “poorly induced”. The “soluble ligand binding, αM cells (in words)” value in the experiment on αM subunit on K562 cells is on record as “bound both ligands”. For the same substance, the “recognition by individual integrin subunits (in words)” value in [13] was “interacted with the individual αM and β2 subunits with similar affinities”. In addition, the “K562 early/late apoptosis (% annexin V+ cells), mock” value in [14] stood at 78 ± 10%. In the experiment on αMβ2 on K562 cells, the “soluble ligand binding, αMβ2 cells (in words)” value is reported as “bound both ligands”.
